Rows were chosen to be rich in hits. Some 3.5% of all compounds tested hit in one or more screens of this group.
Cneo AK release = Cryptococcus neoformans cell lysis inducers, primary screen, AK release luminescence, single concentration; AID 651654, 2012; 0.2% of 360,000 active; lysis activity, % at 15 µM; C. neoformans lysis, adenylate kinase release luminescence, 4 h; normalised: neutral wells 0, clomiphene wells 100;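 active = mean lysis activity across replicates of at least 80%, whatever share of replicates individually reach that level; inactive = mean lysis activity below 80%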
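Assay system: log-phase C. neoformans yeast / Quantity: yeast cell density of 5 × 10^6 cells/mL / Medium: fresh YPD growth medium / Compound: single dose / Timing: static 4 h at 37 °C with compound, 1 h detection / Measured by: adenylate kinase release luminescence / Read-out: lysis from increased AK signal / Benchmarks: Clomiphene as positive lysis control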
MITF act = activators of MITF-driven TRPM1 promoter reporter, primary screen, cell-based, SK-MEL-5, luciferase, single point. SK-MEL-5 TRPM1-promoter luciferase, 24 h; % of positive control, neutral wells = 0. activation, % at 12.5 µM. 0.75% of 300,000 active;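 active = mean activation of at least 80% with every replicate also reaching 80%; inconclusive = mean reaches 80% but some replicate falls short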
esBAF inh = Bmi1 luciferase reporter increase in mESCs, primary screen, esBAF inhibitor project, mouse ES cells, Bmi1 luciferase knock-in, single point; 24 h; 100% = twice the neutral-well signal; reporter increase, % at 12.5 µM; 2% of 350,000 active; AID 602393, 2012; in the data active = activation above about 40%; inconclusive = no clear call, values can overlap the other calls;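 note: a rise in the Bmi1 reporter signal indicates esBAF inhibition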
HIV Env fusion = inhibitors of HIV-1 Env-driven cell-cell fusion, primary screen, HeLa-JRFL effector, CEM21 target cells, luciferase; inhibition, % at 12.3 µM; 1.1% of 360,000 active;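 active = mean replicate inhibition score of at least 50 and every replicate individually at or above 50; inconclusive = only one of the two criteria met; inactive = mean below 50 and not all replicates reaching 50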
Wnt bcat act = Wnt/beta-catenin pathway activators, primary screen, cell-based, plate reader, single point; Wnt/beta-catenin reporter cell assay, activator; activation, % at 9.35 µM; 1.2% of 300,000 active; AID 743398, 2014; in the data active = activation above about 30%, passing the limit was not always enough; inconclusive = no clear call, values can overlap the other calls
ERAP1 HTS inh = human ERAP1 aminopeptidase inhibitors, primary screen, biochemical, single point, plate reader; Endoplasmic reticulum aminopeptidase 1 (Homo sapiens), Q9NZ08; recombinant ERAP1, Leu-AMC fluorescence, 60 min; inhibition, % at 10.7 µM; 0.15% of 340,000 active;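 active = mean replicate inhibition of at least 30%, or all replicates individually reaching that 30% level; inactive = mean below 30% and not every replicate reaching it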
Target sequence (Q9NZ08 whole entry, looked up): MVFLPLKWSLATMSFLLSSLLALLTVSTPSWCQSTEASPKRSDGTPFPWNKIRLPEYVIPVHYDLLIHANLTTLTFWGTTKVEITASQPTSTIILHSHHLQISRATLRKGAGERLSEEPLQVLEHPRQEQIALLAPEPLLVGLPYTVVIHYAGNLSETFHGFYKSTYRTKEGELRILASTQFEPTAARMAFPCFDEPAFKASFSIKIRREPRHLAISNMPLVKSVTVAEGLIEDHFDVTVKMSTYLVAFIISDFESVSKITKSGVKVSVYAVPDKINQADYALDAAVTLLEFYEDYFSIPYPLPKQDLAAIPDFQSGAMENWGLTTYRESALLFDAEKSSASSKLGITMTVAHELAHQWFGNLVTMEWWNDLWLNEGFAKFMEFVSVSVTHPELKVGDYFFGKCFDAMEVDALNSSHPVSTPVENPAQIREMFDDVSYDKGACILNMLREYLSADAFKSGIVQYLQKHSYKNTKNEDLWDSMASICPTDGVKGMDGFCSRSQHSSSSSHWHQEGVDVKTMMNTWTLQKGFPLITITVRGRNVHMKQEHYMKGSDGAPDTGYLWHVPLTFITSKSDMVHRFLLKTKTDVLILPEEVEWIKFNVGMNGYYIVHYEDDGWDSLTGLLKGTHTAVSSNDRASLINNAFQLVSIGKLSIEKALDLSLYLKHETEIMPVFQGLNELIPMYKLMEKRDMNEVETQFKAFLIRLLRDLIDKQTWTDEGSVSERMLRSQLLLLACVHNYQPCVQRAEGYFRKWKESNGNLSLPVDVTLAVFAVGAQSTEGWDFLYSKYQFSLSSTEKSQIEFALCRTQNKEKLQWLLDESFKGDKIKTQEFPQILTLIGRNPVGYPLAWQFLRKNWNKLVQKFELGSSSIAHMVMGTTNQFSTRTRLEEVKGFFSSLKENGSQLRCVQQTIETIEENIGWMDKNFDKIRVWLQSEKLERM
Numbers stand for hits; - = inactive; ? = inconclusive; . = no result shown.

SMILES	Cneo AK release	MITF act	esBAF inh	HIV Env fusion	Wnt bcat act	ERAP1 HTS inh
COc1ccc(N(C(=O)CCl)C(C(=O)NC2CCCCC2)c2cccnc2)cc1 (stereo unspecified)	.	-	.	51	-	.
COC(=O)N/N=C\c1ccc(OC/C=C/c2ccccc2)cc1	-	-	.	-	-	-
Cc1c(C(=O)Nc2cccc(F)c2)cnn1-c1ccccc1	-	108.9	-	-	-	-
CCCCCOc1ccc(CSc2ncn[nH]2)cc1	-	?	47	.	.	.
COCCNC(=S)N/N=C1\CC(C)CC(C)(C)C1 (stereo unspecified)	-	-	-	-	34	-
C[C@@H](NC(=O)C[C@@H]1CC[C@@H](NC(=O)CN2CCOCC2)[C@H](CO)O1)c1ccccc1	-	.	-	-	.	-
C[C@@H]1CN([C@@H](C)CO)C(=O)c2cc(NC(=O)Nc3ccc(F)cc3)ccc2O[C@H]1CN(C)Cc1ccc(Cl)c(Cl)c1	-	.	-	-	.	-
CCCC1C(=O)Nc2ccccc2N1C(=O)c1ccc(C(C)(C)C)cc1 (stereo unspecified)	-	-	-	62	-	-
O=C(COc1ccc(-c2nnco2)cc1)Nc1ccc(C(F)(F)F)cc1	.	-	.	55.2	-	-
CCOC(=O)N1CCN(C(=O)c2cc3c(=O)n(C)c4ccccc4c3n2C)CC1	-	-	-	66	-	-
COc1ccc2c3c(n(C)c2c1)[C@@H](CO)N(CC1CC1)CC31CCN(C(=O)c2ccc(F)cc2)CC1	.	.	.	.	.	-
N=c1c2c(n(Cc3ccc(Br)cc3)c3c1CCC3)CCCC2	.	-	.	70	-	-
Cc1cnc(C(=O)N(c2ccccc2)C(c2ccccc2)c2nc3ccccc3[nH]2)cn1 (stereo unspecified)	-	.	45	-	-	-
CCSc1nnc(Nc2ccc(C)cc2)s1	-	88.6	82.6	-	.	.
Cc1ccc(N=Nc2c(N)n(-c3ccccc3)[nH]c2=O)cc1	-	-	41.5	.	.	.
O=C(C[C@H]1C=C[C@@H](NC(=O)c2cccc(F)c2)[C@@H](CO)O1)Nc1nccs1	-	.	-	-	.	-
C[C@@H]1CN([C@@H](C)CO)C(=O)c2cc(NS(=O)(=O)c3cn(C)cn3)ccc2O[C@@H](C)CCCCO[C@H]1CN(C)C	98	.	.	-	.	-
CC1CCN(Cc2c(C(=O)N/N=C/c3cc(Cl)ccc3O)nnn2-c2nonc2N)CC1	-	-	-	-	-	-
COc1ccc(C(=O)COc2ccccc2C#N)cc1	.	.	.	-	46	.
O=C(C[C@H]1C[C@H]2c3cc(NC(=O)Cc4ccncc4)ccc3O[C@H]2[C@H](CO)O1)NCC1CC1	-	.	-	-	.	-
Cc1ccc(S(=O)(=O)Nc2cccc3c2O[C@@H](CN(C)CC2CCCCC2)[C@@H](C)CN([C@@H](C)CO)C3=O)cc1	-	.	-	.	.	-
Cc1cnc(NC(=O)c2sc(Nc3ccccc3)nc2N)o1	-	.	.	-	38.2	.
C/C(Cc1ccccc1)=N\NC(=O)CNC(=O)c1ccc(Cl)cc1Cl	-	.	.	-	-	.
O=C(NC[C@@H]1CC[C@H]2[C@H](CN2C(=O)CN2CCOCC2)O1)NC1CCCCC1	.	.	.	.	.	-
CCOC(=O)CN(C(=O)CSc1nnc(-c2ccncc2)n1CCCN(C)C)c1ccccc1	.	.	.	-	36	.
SMILES	Cneo AK release	MITF act	esBAF inh	HIV Env fusion	Wnt bcat act	ERAP1 HTS inh
CCOC(=O)c1csc(NC(=O)c2ccccc2)n1	-	.	50.1	-	?	-
COC(=O)[C@]1(Cc2ccccc2)N[C@H](CN(C)C(=O)Nc2ccc(F)cc2)[C@@H]2C(=O)N(Cc3ccccc3)C(=O)[C@@H]21	-	-	-	-	-	.
CC1=CC(=O)C2=C(C)CCC3C(C)C(=O)OC3C12 (stereo unspecified)	-	.	-	.	-	-
CCS(=O)(=O)N1CCc2nc(-c3ccccc3)sc2C1	-	121	-	-	39	-
COc1ccccc1N/C(N)=N/c1nc(CSc2ccc(C)cc2)cc(=O)[nH]1	-	-	-	67	.	.
C/C(=N/OCO/N=C(\C)c1ccccc1)c1ccccc1	-	-	.	-	-	-
COc1ccc(CNC(=O)COC(=O)CCC(=O)c2cccs2)cc1	-	-	-	-	39	.
Cc1noc(C)c1NC(=O)Nc1ccc2c(c1)CC(=O)N([C@@H](C)CO)C[C@H](C)[C@H](CN(C)Cc1ccc(Oc3ccccc3)cc1)O2	-	.	-	-	.	.
C/C=C/c1ccc2c(c1)O[C@@H](CN(C)C(=O)NC(C)C)[C@H](C)CN([C@@H](C)CO)S2(=O)=O	-	.	-	-	.	-
c1ccc(CN2c3ccccc3-c3nc4ccccc4n3C2c2ccccn2)cc1 (stereo unspecified)	-	.	-	-	.	.
CC(C)(C)N1NC2(CCCCC2)NC1=S	-	-	-	-	-	-
C[C@@H]1CN([C@H](C)CO)C(=O)c2cc(NC(=O)Cc3ccccc3)ccc2O[C@@H]1CN(C)Cc1ccc(C(=O)Nc2ccccc2N)cc1	-	.	-	-	.	-
Cc1ccc(-c2nc(CS(=O)(=O)CC(=O)N3CCc4ccccc4C3)c(C)o2)cc1	-	.	-	-	-	.
C[C@H]1CN([C@@H](C)CO)C(=O)c2cc(C#CC3CCCCC3)cnc2O[C@H]1CN(C)C(=O)Nc1ccccc1	-	.	-	-	.	.
COc1ccc(C)cc1Cn1nnc2ccccc21	-	-	-	-	-	-
COn1c(-c2ccccc2)nc2ccc(Cl)cc21	-	.	65.4	-	.	.
CCCS(=O)(=O)N1CCCC(c2nc(-c3cccc(OC)c3)no2)C1 (stereo unspecified)	-	-	-	.	.	.
C/C(=N\NC(=O)c1ccco1)c1ccc(-c2ccccc2)cc1	-	-	59	-	-	-
COc1ccc(C(C)=O)cc1CC1(C)C(=O)Nc2ccc(-c3cccc(C(F)(F)F)c3)cc21 (stereo unspecified)	-	.	-	79	-	-
O=C(Nc1cccc(Cl)c1)c1nc[nH]c1C(=O)N1CCc2ccccc2C1	-	-	-	-	-	-
C[C@@H](NC(=O)C[C@H]1CC[C@H](NC(=O)C2CC2)[C@@H](CO)O1)c1ccccc1	-	.	-	-	.	-
Clc1ccc(Cn2nnc(-c3ccccc3)n2)cc1	-	-	47	.	-	-
C[C@@H]1CN([C@@H](C)CO)S(=O)(=O)c2ccc(Br)cc2O[C@H]1CN(C)C(=O)C1CC1	-	.	-	-	.	-
CCCCOc1ccc(CSc2ncn[nH]2)cc1	-	-	-	-	-	.
Cc1cc(C)c(C)c(S(=O)(=O)N2CCC(C(=O)Nc3ccc(S(=O)(=O)N4CCOCC4)cc3)CC2)c1C	-	-	-	57	-	-
CC(C)(C)c1nc(C(C)(C)C)c(Br)c(=O)[nH]1	.	-	-	72	-	-

From PubChem BioAssay
